Here are results for one molecule from ChEMBL document CHEMBL4177770, “Discovery of MK-6169, a Potent Pan-Genotype Hepatitis C Virus NS5A Inhibitor with Optimized Activity against Common Resistance-Associated Substitutions” (J Med Chem, 2018).

Data set [1] concerns the target T1, Nonstructural protein 5A (Hepatitis C virus) (UniProt Q5L478).
T1 sequence (whole entry): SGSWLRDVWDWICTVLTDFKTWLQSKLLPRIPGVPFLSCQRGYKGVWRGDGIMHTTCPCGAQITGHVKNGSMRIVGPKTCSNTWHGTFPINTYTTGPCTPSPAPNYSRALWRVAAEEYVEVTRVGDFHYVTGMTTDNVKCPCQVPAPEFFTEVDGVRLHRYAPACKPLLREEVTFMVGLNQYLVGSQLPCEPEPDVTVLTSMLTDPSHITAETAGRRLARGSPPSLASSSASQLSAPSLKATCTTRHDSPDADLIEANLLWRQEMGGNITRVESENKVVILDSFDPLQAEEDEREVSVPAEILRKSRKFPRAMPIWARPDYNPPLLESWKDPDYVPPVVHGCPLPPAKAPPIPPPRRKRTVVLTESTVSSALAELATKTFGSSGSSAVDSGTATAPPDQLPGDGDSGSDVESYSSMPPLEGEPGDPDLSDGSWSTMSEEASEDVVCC
Put plainly: Inhibition of NS5A A92T mutant in HCV genotype 1b infected in HuH7 replicon cells assessed as decrease in viral replication after 3 days by RT-PCR method. As to conditions: Hepatitis C virus subtype 1b. Type of data set: cell-based. Background: Replicon systems follow genome replication, usually without infectious particles.

A short description of data set [2]: Drug level in Wistar Han rat at 100 mg/kg, po measured at 24 hrs by LC/MS method. Type of data set: ADME, organism-based. As to conditions: in vivo, read-out: Drug uptake. Put shortly: (§1)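 Single rising oral dose study in fed male Wistar Han rats, dosed PO in 10% TWEEN at the indicated doses. Plasma was obtained by centrifuging the blood, and compound levels were determined by LC/MS.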

Data set [3] is described as follows: Drug level in Beagle dog at 5 mg/kg, po measured at 24 hrs by LC/MS method. Type of data set: ADME, organism-based, Canis lupus familiaris. As to conditions: in vivo, read-out: Drug uptake. Put shortly: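 Beagle dogs, two animals per dosing group. Oral dose was given in 10% TWEEN. Blood was collected and spun to plasma, and plasma compound levels were measured by LC/MS.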

In data set [4] the target is T1, Nonstructural protein 5A (Hepatitis C virus). Briefly: Inhibition of NS5A L31V mutant in HCV genotype 4a infected in HuH7 replicon cells assessed as decrease in viral replication after 3 days by RT-PCR method. As to conditions: Hepatitis C virus subtype 4a. Type of data set: cell-based.
A short description of data set [5]: Resistance ratio of EC90 for NS3 A156T mutant in HCV genotype 1b infected in HuH7 replicon cells to EC90 for NS5A in HCV genotype 1a infected in HuH7 replicon cells. It is filed as cell-based.
For data set [6], the target named is T1, Nonstructural protein 5A (Hepatitis C virus). Put plainly: Inhibition of NS5A M31V mutant in HCV genotype 2b infected in HuH7 replicon cells assessed as decrease in viral replication after 3 days by RT-PCR method. It is filed as cell-based. As to conditions: Hepatitis C virus subtype 2b.
Data set [7] can be described thus: Tmax in Wistar Han rat at 100 mg/kg, po by LC/MS method. Type of data set: ADME, organism-based. As to conditions: in vivo. The procedure, abridged:
as §1

Data set [8] concerns the target T1, Nonstructural protein 5A (Hepatitis C virus). Put plainly: Inhibition of NS5A in HCV genotype 3a infected in HuH7 replicon cells assessed as decrease in viral replication after 3 days by RT-PCR method. Type of data set: cell-based. As to conditions: Hepatitis C virus subtype 3a.
Data set [9] can be described thus: Cmax in Wistar Han rat at 100 mg/kg, po by LC/MS method. It is filed as ADME, organism-based. Further details: dose 100 mg/kg, route oral. As to conditions: in vivo. Put shortly:
as §1

The nature of data set [10]: Resistance ratio of EC90 for NS5A in HCV genotype 3a infected in HuH7 replicon cells to EC90 for NS5A in HCV genotype 1a infected in HuH7 replicon cells. Type of data set: cell-based.
A short description of data set [11]: Resistance ratio of EC90 for NS5A L31V mutant in HCV genotype 1b infected in HuH7 replicon cells to EC90 for NS5A in HCV genotype 1a infected in HuH7 replicon cells. Type of data set: cell-based.
The target of data set [12] is T1, Nonstructural protein 5A (Hepatitis C virus). Put plainly: Inhibition of NS5A A30T mutant in HCV genotype 3a infected in HuH7 replicon cells assessed as decrease in viral replication after 3 days by RT-PCR method. Type of data set: cell-based. As to conditions: Hepatitis C virus subtype 3a.
The test system of data set [13] is T2, Nonstructural protein 5A (Hepatitis C virus), Q5L478 [Y93N].
T2 sequence (whole entry): T1 sequence (whole entry) with Y93N
Briefly: Inhibition of NS5A Y93N mutant in HCV genotype 1a infected in HuH7 replicon cells assessed as decrease in viral replication after 3 days by RT-PCR method. It is filed as cell-based. As to conditions: Hepatitis C virus subtype 1a.

In data set [14] the target is T1, Nonstructural protein 5A (Hepatitis C virus). Put plainly: Inhibition of NS5A A146S mutant in HCV genotype 2b infected in HuH7 replicon cells assessed as decrease in viral replication after 3 days by RT-PCR method. As to conditions: Hepatitis C virus subtype 2b. It is filed as cell-based.
Data set [15] can be described thus: Cmax in Wistar Han rat at 10 mg/kg, po by LC/MS method. Further details: dose 10 mg/kg, route oral. As to conditions: in vivo. Type of data set: ADME, organism-based. Put shortly: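 Male Wistar Han rats, two per dosing group, dosed orally at 10 mg/kg in 10% TWEEN. Plasma was separated from collected blood by centrifugation and analysed by LC/MS.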
The nature of data set [16]: Resistance ratio of EC90 for NS5A Y93H mutant in HCV genotype 3a infected in HuH7 replicon cells to EC90 for NS5A in HCV genotype 1a infected in HuH7 replicon cells. Type of data set: cell-based.
Data set [17] concerns Hepatitis C virus subtype 1a. Put plainly: Resistance ratio of EC90 for NS3 R155K/V36M double mutant in HCV genotype 1a infected in HuH7 replicon cells to EC90 for NS5A in HCV genotype 1a infected in HuH7 replicon cells. Type of data set: cell-based.
For data set [18], the target named is T1, Nonstructural protein 5A (Hepatitis C virus). Put plainly: Inhibition of NS5A in HCV genotype 1a infected in HuH7 replicon cells assessed as decrease in viral replication after 3 days by RT-PCR method. It is filed as cell-based. As to conditions: Hepatitis C virus subtype 1a.
Data set [19] has the same target. Put plainly: Inhibition of NS5A in HCV genotype 4a infected in HuH7 replicon cells assessed as decrease in viral replication after 3 days by RT-PCR method. Type of data set: cell-based. As to conditions: Hepatitis C virus subtype 4a.
Data set [20] is described as follows: Resistance ratio of EC90 for NS5A L31M mutant in HCV genotype 2a infected in HuH7 replicon cells to EC90 for NS5A in HCV genotype 1a infected in HuH7 replicon cells. It is filed as cell-based.
The subject of data set [21] is Hepatitis C virus subtype 1a. Briefly: Resistance ratio of EC90 for NS5A K24R mutant in HCV genotype 1a infected in HuH7 replicon cells to EC90 for NS5A in HCV genotype 1a infected in HuH7 replicon cells. Type of data set: cell-based.
The nature of data set [22]: Drug level in Wistar Han rat at 300 mg/kg, po measured at 24 hrs by LC/MS method. Type of data set: ADME, organism-based. As to conditions: in vivo, read-out: Drug uptake. Put shortly:
as §1

For data set [23], the target named is T1, Nonstructural protein 5A (Hepatitis C virus). Briefly: Inhibition of NS5A F28Y mutant in HCV genotype 2a infected in HuH7 replicon cells assessed as decrease in viral replication after 3 days by RT-PCR method. It is filed as cell-based. As to conditions: Hepatitis C virus subtype 2a.

Each structure is given as a SMILES string. Changes are numbered by the printed parent chain.

What is called EC90 is the point of the concentration-response curve where the effect stands at 90%. A word on the Tmax: it is the time at which the peak concentration occurs. The Cmax is the maximum level reached in the sampled fluid or tissue. Consider `COC(=O)N[C@H](C(=O)N1CCC[C@H]1c1ncc(-c2cc(F)c3c(c2)O[C@@H](c2ccc(C4CC4)s2)n2c-3cc3cc(-c4cnc([C@@H]5CCCN5C(=O)[C@@H](NC(=O)OC)[C@@H]5CCOC(C)(C)C5)[nH]4)ccc32)[nH]1)C(C)C`, for which the EC90 in data set [1] was 3.9 pM; in data set [4], 7.7 pM; in data set [6] it was 0.019 nM; in data set [8] it was 1 to 6.6 pM; in data set [12] it was 3.6 pM; in data set [13], 0.069 nM. The EC90 was 3.4 pM in [14], 4.2 pM in data set [18], 6 pM in [19] and 0.069 nM in data set [23]. The concentration at 24 h in data set [2] is 72 nM; in [3], 29 nM; in [22], 164 nM. Also, the Ratio in [5] was 1; in data set [10], 2; in data set [11], 1; in data set [16] it was 571; in data set [17], less than 1; in data set [20], 6. The Ratio in [21] is less than 1. Further, the Tmax in [7] was 2 h. For the same molecule, the figures for the Cmax in [9] and in data set [15] were 760 nM and 150 to 183 nM, respectively.
